Series [1] has as its target T1, Alpha-1 adrenergic receptor (Mus musculus, UniProt P97714+P97717+P97718).
T1 sequence (P97714 whole entry): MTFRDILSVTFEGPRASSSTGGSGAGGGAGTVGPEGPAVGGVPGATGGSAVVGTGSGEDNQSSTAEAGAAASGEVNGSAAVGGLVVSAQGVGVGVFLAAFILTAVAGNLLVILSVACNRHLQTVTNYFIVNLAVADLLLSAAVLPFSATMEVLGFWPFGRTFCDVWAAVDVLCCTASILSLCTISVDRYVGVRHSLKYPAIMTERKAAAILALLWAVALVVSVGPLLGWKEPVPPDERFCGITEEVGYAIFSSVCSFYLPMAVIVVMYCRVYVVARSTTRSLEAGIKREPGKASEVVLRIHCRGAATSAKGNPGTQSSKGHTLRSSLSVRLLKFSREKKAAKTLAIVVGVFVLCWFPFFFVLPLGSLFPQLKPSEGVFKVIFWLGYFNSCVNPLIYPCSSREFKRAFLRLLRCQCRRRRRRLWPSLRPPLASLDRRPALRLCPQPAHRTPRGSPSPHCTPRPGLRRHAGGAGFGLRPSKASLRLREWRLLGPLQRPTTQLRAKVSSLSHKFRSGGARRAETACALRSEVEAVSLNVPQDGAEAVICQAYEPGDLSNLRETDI
T1 sequence (P97717 whole entry): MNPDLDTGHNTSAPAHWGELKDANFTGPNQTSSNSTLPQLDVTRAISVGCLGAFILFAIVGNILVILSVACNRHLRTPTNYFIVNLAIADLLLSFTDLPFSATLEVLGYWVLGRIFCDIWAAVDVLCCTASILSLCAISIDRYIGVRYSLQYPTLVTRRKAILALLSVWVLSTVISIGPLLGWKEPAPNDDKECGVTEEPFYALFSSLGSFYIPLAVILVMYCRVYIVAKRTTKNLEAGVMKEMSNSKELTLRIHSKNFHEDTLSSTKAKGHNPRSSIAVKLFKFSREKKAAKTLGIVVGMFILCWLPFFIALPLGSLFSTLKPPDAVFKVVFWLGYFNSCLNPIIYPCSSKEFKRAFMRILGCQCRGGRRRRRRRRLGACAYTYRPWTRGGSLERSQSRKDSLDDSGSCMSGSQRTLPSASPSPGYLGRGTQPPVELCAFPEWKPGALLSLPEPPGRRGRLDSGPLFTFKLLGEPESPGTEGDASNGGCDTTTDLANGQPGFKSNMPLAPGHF
T1 sequence (P97718 whole entry): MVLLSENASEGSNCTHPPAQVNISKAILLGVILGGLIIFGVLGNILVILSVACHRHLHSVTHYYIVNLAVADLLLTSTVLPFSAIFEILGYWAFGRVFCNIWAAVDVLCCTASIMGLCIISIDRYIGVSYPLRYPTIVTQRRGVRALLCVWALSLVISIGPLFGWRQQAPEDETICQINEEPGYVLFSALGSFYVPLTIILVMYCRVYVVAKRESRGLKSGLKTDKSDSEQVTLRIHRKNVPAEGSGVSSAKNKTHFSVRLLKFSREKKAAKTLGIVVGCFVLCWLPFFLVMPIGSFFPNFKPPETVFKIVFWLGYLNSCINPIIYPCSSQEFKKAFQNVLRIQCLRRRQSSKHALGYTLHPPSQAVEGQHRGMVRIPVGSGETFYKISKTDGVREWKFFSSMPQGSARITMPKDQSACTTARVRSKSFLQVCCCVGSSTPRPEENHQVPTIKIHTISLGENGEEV
Kind of series: Displacement of [3H]prazosin from alpha1 adrenoceptor in C57BL/6 mouse hippocampal homogenates after 40 mins by liquid scintillation counting method. The gist of the method:
(§1)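 Mouse hippocampal homogenate incubated with 1.5 nM [³H]prazosin and competing ligand across a concentration series. Bound radioligand was expressed as displacement relative to control. IC₅₀ was obtained from non-linear regression fitting of concentration-effect curves, and curve fits were compared with tamsulosin.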

Series [2] has as its target T2, alpha1 adrenoceptor (Mus musculus, UniProt P97714+P97717+P97718).
T2 sequence (P97714 whole entry): T1 sequence (P97714 whole entry)
T2 sequence (P97717 whole entry): T1 sequence (P97717 whole entry)
T2 sequence (P97718 whole entry): T1 sequence (P97718 whole entry)
Kind of series: Displacement of [3H]prazosin from alpha1 adrenoceptor in C57BL/6 mouse hippocampal homogenates assessed as remaining receptor bound [3H]prazosin levels at 0.0001 uM after 40 mins by liquid scintillation counting method relative to control. To be noted: probe [3H]prazosin, read-out: Activity. A digest of the protocol:
as §1

For series [3], the target named is T2, alpha1 adrenoceptor. In words: Displacement of [3H]prazosin from alpha1 adrenoceptor in C57BL/6 mouse hippocampal homogenates assessed as remaining receptor bound [3H]prazosin levels at 0.001 uM after 40 mins by liquid scintillation counting method relative to control. To be noted: probe [3H]prazosin, read-out: Activity. The gist of the method:
as §1

The target in series [4] is T2, alpha1 adrenoceptor. Kind of series: Displacement of [3H]prazosin from alpha1 adrenoceptor in C57BL/6 mouse hippocampal homogenates assessed as remaining receptor bound [3H]prazosin levels at 0.003 uM after 40 mins by liquid scintillation counting method relative to control. To be noted: probe [3H]prazosin, read-out: Activity. The gist of the method: as §1
Series [5] deals with T2, alpha1 adrenoceptor. In words: Displacement of [3H]prazosin from alpha1 adrenoceptor in C57BL/6 mouse hippocampal homogenates assessed as remaining receptor bound [3H]prazosin levels at 0.01 uM after 40 mins by liquid scintillation counting method relative to control. The conditions noted are these: probe [3H]prazosin, read-out: Activity. A digest of the protocol:
as §1

Series [6] addresses T2, alpha1 adrenoceptor. In words: Displacement of [3H]prazosin from alpha1 adrenoceptor in C57BL/6 mouse hippocampal homogenates assessed as remaining receptor bound [3H]prazosin levels at 0.03 uM after 40 mins by liquid scintillation counting method relative to control. To be noted: probe [3H]prazosin, read-out: Activity. The gist of the method:
as §1

For series [7], the target named is T2, alpha1 adrenoceptor. In words: Displacement of [3H]prazosin from alpha1 adrenoceptor in C57BL/6 mouse hippocampal homogenates assessed as remaining receptor bound [3H]prazosin levels at 0.1 uM after 40 mins by liquid scintillation counting method relative to control. The conditions noted are these: probe [3H]prazosin, read-out: Activity. A digest of the protocol: as §1

For series [8], the target named is T2, alpha1 adrenoceptor. In words: Displacement of [3H]prazosin from alpha1 adrenoceptor in C57BL/6 mouse hippocampal homogenates assessed as remaining receptor bound [3H]prazosin levels at 0.3 uM after 40 mins by liquid scintillation counting method relative to control. The conditions noted are these: probe [3H]prazosin, read-out: Activity. The gist of the method:
as §1

The target of series [9] is T2, alpha1 adrenoceptor. Kind of series: Displacement of [3H]prazosin from alpha1 adrenoceptor in C57BL/6 mouse hippocampal homogenates assessed as remaining receptor bound [3H]prazosin levels at 1 uM after 40 mins by liquid scintillation counting method relative to control. The conditions noted are these: probe [3H]prazosin, read-out: Activity. A digest of the protocol: as §1

The target of series [10] is T2, alpha1 adrenoceptor. Kind of series: Displacement of [3H]prazosin from alpha1 adrenoceptor in C57BL/6 mouse hippocampal homogenates assessed as remaining receptor bound [3H]prazosin levels at 3 uM after 40 mins by liquid scintillation counting method relative to control. The conditions noted are these: probe [3H]prazosin, read-out: Activity. A digest of the protocol: as §1

The target of series [11] is T2, alpha1 adrenoceptor. In words: Displacement of [3H]prazosin from alpha1 adrenoceptor in C57BL/6 mouse hippocampal homogenates assessed as remaining receptor bound [3H]prazosin levels at 10 uM after 40 mins by liquid scintillation counting method relative to control. The conditions noted are these: probe [3H]prazosin, read-out: Activity. A digest of the protocol: as §1

For series [12], the target named is T2, alpha1 adrenoceptor. Kind of series: Displacement of [3H]prazosin from alpha1 adrenoceptor in C57BL/6 mouse hippocampal homogenates assessed as remaining receptor bound [3H]prazosin levels at 30 uM after 40 mins by liquid scintillation counting method relative to control. To be noted: probe [3H]prazosin, read-out: Activity. A digest of the protocol: as §1

Series [13] concerns the target T2, alpha1 adrenoceptor. In words: Displacement of [3H]prazosin from alpha1 adrenoceptor in C57BL/6 mouse hippocampal homogenates assessed as remaining receptor bound [3H]prazosin levels at 100 uM after 40 mins by liquid scintillation counting method relative to control. The conditions noted are these: probe [3H]prazosin, read-out: Activity. A digest of the protocol: as §1

For series [14], the system named is Mus musculus. Kind of series: Anti-depressant-like activity in mouse assessed as time spent immobile at 0.1 mg/kg, ip administered 60 mins prior to testing measured for 6 mins by tail suspension test (reference value: 186.9 +/- 13.2 secs). It is filed as functional.
In series [15] the test system is Mus musculus. Kind of series: Anti-depressant-like activity in mouse assessed as time spent immobile at 1 mg/kg, ip administered 60 mins prior to testing measured for 6 mins by tail suspension test (reference value: 186.9 +/- 13.2 secs). The series is classed as functional.
In series [16] the test system is Mus musculus. Kind of series: Anti-depressant-like activity in mouse assessed as time spent immobile at 3.2 mg/kg, ip administered 60 mins prior to testing measured for 6 mins by tail suspension test (reference value: 186.9 +/- 13.2 secs). It is filed as functional.
For series [17], the system named is Mus musculus. Kind of series: Toxicity in mouse assessed as suppression of locomotion at 1 mg/kg, ip measured for 5 mins. The series is classed as organism-based. To be noted: in vivo.
Series [18] has as its system Mus musculus. In words: Toxicity in mouse assessed as suppression of locomotion at 10 mg/kg, ip measured for 5 mins. It is filed as organism-based. To be noted: in vivo.
For series [19], the system named is Mus musculus. Kind of series: Toxicity in mouse assessed as suppression of locomotion at 0.1 mg/kg, ip measured for 5 mins. It is filed as organism-based. The conditions noted are these: in vivo.

In the case of `CCN1/C(=C/c2ccc3cc(I)ccc3[n+]2CC)C=Cc2ccccc21.[I-]`, in series [1], the IC50 is recorded as 711 nM. In series [2], the activity at 40 min, 0.0001 µM was determined as 100%. In [3], the activity at 40 min, 0.001 µM amounted to 111%. Besides, the activity at 40 min, 0.003 µM in series [4] was determined as 130%. The activity at 40 min, 0.01 µM in series [5] came to 98.3%. Besides, the activity at 40 min, 0.03 µM in series [6] worked out at 119%. In series [7], the activity at 40 min, 0.1 µM turned out to be 96%. Also, the activity at 40 min, 0.3 µM in [8] worked out at 94%. Moreover, the activity at 40 min, 1 µM in series [9] turned out to be 39.3%. For the same compound, in series [10], the activity at 40 min, 3 µM was found to be 52%. For the same compound, in series [11], the activity at 40 min, 10 µM is -2.8%. Further, the activity at 40 min, 30 µM in series [12] is -3%. In series [13], the activity at 40 min, 100 µM was determined as 12.3%. Further, the figures for the Time in [14], in series [15] and in series [16] were 183 s, 184.5 s and 167.6 s, respectively. The Activity result in series [17], in series [18] and in [19] was “Non-Toxic” each time.

For the origin of these results see ChEMBL document CHEMBL4118073, “Evaluation of the antidepressant therapeutic potential of isocyanine and pseudoisocyanine analogues of the organic cation decynium-22” (Eur J Med Chem, 2017).
